Bioassay records (PubChem)
In the library only some 1.1% were active in any assay of this set; here they are far more common.
Yeast eIF2B – GCN4-lacZ reporter reduction in eIF2B-epsilon mutant yeast, primary screen, S. cerevisiae, eIF2B-epsilon R284H, Beta-Glo luminescence | 0.91% of 27,000 active | inhibition, % at 25 µM (by protocol);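 active = mutant luminescence inhibited past about 50% while wild type luminescence and mutant growth stay under set limits, limit read from the data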
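Times: 16 h growth with compound at 30 °C, 90 min Beta-Glo step; Assay system: yeast eIF2B-epsilon R284H mutant carrying GCN4–beta-galactosidase fusion; Measure: % inhibition of reporter signal and growth versus controls; Dosing: one concentration, 25 µM, 0.25% DMSO; Buffer or medium: YPD yeast growth medium; Measured by: Beta-Glo luminescence plus absorbance at 595 nm.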
Yeast tox – yeast growth toxicity, wild-type and mutant, primary screen, cytotoxicity control for eIF2B function restoration project, wild-type and eIF2Bepsilon R284H mutant, A595; 0.3% of 30,000 active; growth inhibition, % at 25 µM (by protocol); S. cerevisiae wild-type growth, A595 turbidity, 16 h;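 active = mutant and wild-type yeast strains alike exhibit over 30% growth inhibition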;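 note: 0% = untreated cell controls and 100% = YPD media blanks without cells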
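Test system: Wild-type and eIF2Bepsilon-R284H mutant S. cerevisiae, screened separately | Dosing: Single 25 µM compound dose in 0.2% DMSO | Schedule: 16 h compound exposure during growth at 30 °C | Detection: A595 turbidity | Evaluation: Growth inhibition (%) versus cell controls and blanks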
* marks the source's active call; other numbers are inactive results; . = no result given.

SMILES	Yeast eIF2B	Yeast tox
COc1ccccc1NC(=O)c1ccccc1SC	14	5
Cn1c2ccccc2c(=O)c2c(=O)n(C3CCCCC3)c(-c3cccs3)nc21	.	14
COC(=O)C(CC(=O)c1ccc(Br)cc1)n1ccnc1 (stereo unspecified)	-10	33*
COc1cccc(Oc2cn[nH]c2-c2ccc(OC)cc2O)c1	66*	-9
CCc1nc2scc(-c3cccs3)c2c(=O)o1	-20	3
CCC1CCCCN1CCNC(=O)CCS(=O)(=O)c1ccc(Br)cc1 (stereo unspecified)	-3	-5
Cc1ccc(Cn2nnnc2CN2CCC(O)(c3ccc(F)cc3)CC2)cc1	69*	2
COCC(=O)Nc1ccccc1NC(C)=O	24	4
Cc1ccccc1COc1ccc(/C(O)=C2/C(=O)C(=O)N(CCCn3ccnc3)C2c2ccco2)cc1 (stereo unspecified)	-7	-3
CCOC(=O)N1CCN(C(=O)c2ccc(NC(=O)CC)cc2)CC1	14	7
CCOc1ncccc1C(=O)OCc1cc(=O)n2c(n1)sc1ccccc12	2	-16
O=C1NCCc2cc3c(cc21)OCO3	-11	7
COc1ccc(OCc2nn3c(-c4ccccn4)nnc3s2)cc1	10	8
CCSc1nnc(NC(=O)c2csc3c2CCCC3)s1	-3	.
O=C(Nc1ccc2c(c1)CCC2)C1CCCO1 (stereo unspecified)	21	5
COc1ccc2cc3c(N)c(C(=O)N4CCCC4)sc3nc2c1	54*	33
c1ccc(N(c2ccccc2)c2nc(-n3ccnc3)nc(-n3ccnc3)n2)cc1	95	101*
Cc1cc(N2CCC(C)CC2)n2nc(C)c(-c3ccccc3)c2n1	12	10
COc1ccccc1NC(=O)Oc1ccc(C(C)=O)cc1	14	-4
O=c1[nH]c(SCc2n[nH]c(=S)n2-c2ccccc2)nc2sc3c(c12)CCC3	.	35
CCOC(=O)CSc1nnc2n(C3CCCCC3)c(=O)c3c4c(sc3n12)CCCC4	11	-3
CCOc1nnnc2c1sc1nc(N3CCOCC3)c3c(c12)CCCC3	.	18
CCOC(=O)C1=C(CSc2nc3c(cc2C#N)CN(C)CC3)OC(N)=C(C#N)C1c1ccccc1 (stereo unspecified)	18	-6
Cc1ccc(C2CC(=O)Nc3cc4c(cc32)OCO4)o1 (stereo unspecified)	.	22
C=CCNc1nc(-c2cccc(OC)c2O)nc2ccccc12	57*	-19
SMILES	Yeast eIF2B	Yeast tox
CN(Cc1c(F)cccc1Cl)c1ccc(S(=O)(=O)N2CCOCC2)cn1	57*	-5
CCCC(CCC(=O)NC1CCCCC1)C(=O)O (stereo unspecified)	91*	-6
CN1C(=O)NC2(O)C(=O)c3ccccc3C12O (stereo unspecified)	.	8
CCOC(=O)c1c(NC(=O)COC)sc2c1CCCC2	65*	2
Cn1c(Cn2nnc(-c3ccccc3)n2)nnc1SCc1ccccc1Cl	.	5
CCC(=C(c1ccc(OC)cc1)c1ccc(OC)cc1)c1cn(CC(O)CN2CCN(C)CC2)c2ccccc12 (stereo unspecified)	97	102*
Cc1ccccc1-n1nc2c(c1NC(=O)c1c(-c3ccccc3Cl)noc1C)CSC2	17	11
Cc1ccc(SC/C(O)=C(\C#N)c2nc3ccccc3n2C)cc1	12	-18
CCN(CC)C(=O)c1cnn(-c2ccccc2)c1NC(=O)c1cccs1	-24	.
COC(=O)c1cc2occc2n1CC(=O)Nc1cc(OC)cc(OC)c1	7	-27
CC(C)Cn1c(-c2ccc(C#N)cc2)nc2c1c(=O)[nH]c(=O)n2CC(C)C	.	7
O=C(C1CCCN(Cc2ccccc2)C1)N1CCc2ccccc2C1 (stereo unspecified)	-11	-13
CN1CCc2nc(SCCOc3ccccc3)c(C#N)cc2C1	70*	16
CCc1nn(-c2ccccc2)c2c1-c1cc(OC)c(OC)cc1C1(N2)C(=O)Nc2ccccc21 (stereo unspecified)	.	3
COc1ccc(Oc2c(-c3ccc(O)cc3O)n[nH]c2C)cc1	-1	6
CCOc1cc(S(=O)(=O)N2CCCCC2)ccc1F	3	16
CC1(C)NC(=O)N(CCOCCOc2cccc(Oc3ccccc3)c2)C1=O	13	2
CCCCCOc1ccc(CSc2ncn[nH]2)cc1	33	14
O=c1c2c3c(sc2n2c(=S)[nH]nc2n1Cc1ccccc1)CN(Cc1ccccc1)CC3	-11	-37
COc1ccc2c(c1)CCc1c(C(=O)NCc3cccnc3)noc1-2	60*	-10
O=c1/c(=C/c2ccc(O)cc2)sc2n1CCCN=2	79*	16
CCCC(=O)NCCc1ccc(S(N)(=O)=O)cc1	11	3
CN(C)c1nc2ccc(OCCN3CCCCC3)cc2s1	35	-8
CCCC(=Nc1ccc(N)cc1)C1=C(O)C(C(=O)OC)C(C)(C)CC1=O (stereo unspecified)	11	3
CCOC(=O)C(C)c1nc2ccccc2[nH]c1=O (stereo unspecified)	33	8
SMILES	Yeast eIF2B	Yeast tox
Cc1cccc(C)c1NC(=O)CSc1nc(-c2ccco2)cc(C(F)(F)F)n1	17	-11
COC(=O)C(NC(=O)c1ccco1)(Nc1nc(C)cs1)C(F)(F)F (stereo unspecified)	52*	5
CC(C)CNC(=O)c1cc2nc(C3CC3)cc(C(F)(F)F)n2n1	57*	9
Cc1cc(C)n2nc(NCc3cccc(Br)c3)nc2n1	21	18
Cc1ccccc1OCc1nc2c3cnn(C)c3ncn2n1	55*	-14
CCCCN1C(=O)CN(CCc2ccccc2)C(=O)C1c1ccc(OC)cc1 (stereo unspecified)	58*	1
Cn1c(SC2C(=O)CC(C)(C)CC2=O)nnc1-c1ccco1	60*	5
COc1ccc(C(=O)COC(=O)CN2C(=O)NC(C)(C)C2=O)cc1OC	60*	-6
CC(=O)Nc1sc(NC(=O)c2ccc(C)cc2)nc1-c1cccs1	29	-36
O=C(Nc1ccc2c(c1)C(=O)N(c1ccccc1)C2=O)C1CCCO1 (stereo unspecified)	25	9
CC1CCCCC1NC(=O)CSc1nnc(-c2ccccc2)n1N (stereo unspecified)	19	-23
C=CCOC(=O)C1=C(C)Nc2ncnn2C1c1cccs1 (stereo unspecified)	23	29
O=C(Nc1cccnc1)c1ccccc1Oc1ccccc1	64*	-5
COc1ccc(CCNC(=O)c2ccc(N3CCCC3=O)cc2)cc1OC	56*	-10
CC(=O)c1cc2c(cc1NC(=O)C1CC1)OCO2	-1	.
COC(=O)c1ccc(C(=O)OC)c(NC(=O)CSc2nc(-c3ccco3)cc(C(F)(F)F)n2)c1	18	0
CCCS(=O)(=O)Nc1cc(C(F)(F)F)ccc1OCCOC	23	13
c1ccc(SCCc2ccncc2)cc1	.	9
CCCCNC(=O)CN1C(=O)NC2(CCCc3ccccc32)C1=O (stereo unspecified)	.	8
